Measured values as given in ChEMBL document CHEMBL4321859, “Unforeseen Possibilities To Investigate the Regulation of Polyamine Metabolism Revealed by Novel C-Methylated Spermine Derivatives” (J Med Chem, 2019).
Activity calls are given as the source filed them. The calls are words filed in the database; no cut-off is given here.

Tests used:
CC(CCN)NCCCCNC(C)CCN = assay: (§1) Substrate activity at recombinant mouse SSAT assessed as Km at 2000 to 6000 uM; assay type: ADME
CC(CN)CNCCCCNCC(C)CN = assay: as §1; assay type: ADME
[1] = target: T1, S-adenosylmethionine decarboxylase proenzyme (Homo sapiens) (UniProt P17707); assay: Inhibition of AdoMetDC in human DU145 cells at 100 uM after 3 days; assay type: cell-based
T1 sequence (whole entry): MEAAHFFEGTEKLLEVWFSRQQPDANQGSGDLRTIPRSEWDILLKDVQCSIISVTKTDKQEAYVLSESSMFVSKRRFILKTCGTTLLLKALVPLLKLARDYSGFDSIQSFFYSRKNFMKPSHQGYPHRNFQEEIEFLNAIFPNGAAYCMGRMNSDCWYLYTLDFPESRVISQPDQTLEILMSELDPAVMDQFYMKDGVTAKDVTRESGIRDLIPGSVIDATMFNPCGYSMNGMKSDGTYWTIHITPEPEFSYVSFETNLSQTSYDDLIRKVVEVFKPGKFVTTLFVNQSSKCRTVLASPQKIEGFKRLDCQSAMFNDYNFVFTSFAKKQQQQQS

[2] = target: Ornithine decarboxylase antizyme 1 (Homo sapiens) (UniProt P54368); assay: Induction of OAZ1 in human DU145 cells assessed as reduction in intracellular ODC activity at 10 uM after 6 hrs relative to control; set-up: scale not given: the % may be the effect or the level left
Ornithine decarboxylase antizyme 1 (Homo sapiens), sequence (P54368 whole entry): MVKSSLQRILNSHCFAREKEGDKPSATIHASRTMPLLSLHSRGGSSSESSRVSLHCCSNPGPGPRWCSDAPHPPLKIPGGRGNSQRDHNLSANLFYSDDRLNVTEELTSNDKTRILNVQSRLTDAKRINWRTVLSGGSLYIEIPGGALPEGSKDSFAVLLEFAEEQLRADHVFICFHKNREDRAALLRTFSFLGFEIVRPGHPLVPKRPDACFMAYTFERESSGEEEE

[3] = target: Spermine oxidase (Homo sapiens) (UniProt Q9NWM0); assay: Inhibition of recombinant human SMOX at 500 uM using spermine as substrate relative to control
Spermine oxidase (Homo sapiens), sequence (Q9NWM0 whole entry): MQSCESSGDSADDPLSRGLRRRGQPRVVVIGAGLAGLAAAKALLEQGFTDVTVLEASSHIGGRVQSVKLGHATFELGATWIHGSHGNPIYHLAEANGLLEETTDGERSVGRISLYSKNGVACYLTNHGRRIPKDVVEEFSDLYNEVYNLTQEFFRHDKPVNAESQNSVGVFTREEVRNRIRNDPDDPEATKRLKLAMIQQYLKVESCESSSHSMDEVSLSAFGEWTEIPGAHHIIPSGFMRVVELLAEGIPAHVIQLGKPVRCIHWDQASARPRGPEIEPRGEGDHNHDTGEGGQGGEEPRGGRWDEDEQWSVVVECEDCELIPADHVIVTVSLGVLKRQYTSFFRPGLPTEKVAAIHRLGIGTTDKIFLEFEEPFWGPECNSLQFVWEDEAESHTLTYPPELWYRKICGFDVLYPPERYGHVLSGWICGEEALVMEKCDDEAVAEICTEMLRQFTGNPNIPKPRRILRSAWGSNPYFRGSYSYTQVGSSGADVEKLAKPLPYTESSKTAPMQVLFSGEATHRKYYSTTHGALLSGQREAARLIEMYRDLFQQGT
How it was run: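 Human recombinant SMOX reaction with spermine fixed at 50 μM as substrate, analogue added at 500 μM. Activity expressed relative to reaction without analogue.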

[4] = target: Diamine acetyltransferase 1 (Homo sapiens) (UniProt P21673); assay: Induction of changes in SSAT activity in human DU145 cells at 100 uM after 3 days; assay type: cell-based
Diamine acetyltransferase 1 (Homo sapiens), sequence (P21673 whole entry): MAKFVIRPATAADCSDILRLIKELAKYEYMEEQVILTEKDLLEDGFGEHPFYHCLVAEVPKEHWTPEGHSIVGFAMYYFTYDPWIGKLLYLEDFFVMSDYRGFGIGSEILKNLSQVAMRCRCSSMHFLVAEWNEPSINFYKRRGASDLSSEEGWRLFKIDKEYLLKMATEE

[5] = target: Diamine acetyltransferase 1 (Homo sapiens) (UniProt P21673); assay: Induction of changes in SSAT activity in human DU145 cells at 100 uM after 6 hrs; assay type: cell-based
[6] = target: T2, Ornithine decarboxylase (Homo sapiens) (UniProt P11926); assay: Inhibition of ODC in human DU145 cells at 100 uM after 6 hrs; assay type: cell-based
T2 sequence (whole entry): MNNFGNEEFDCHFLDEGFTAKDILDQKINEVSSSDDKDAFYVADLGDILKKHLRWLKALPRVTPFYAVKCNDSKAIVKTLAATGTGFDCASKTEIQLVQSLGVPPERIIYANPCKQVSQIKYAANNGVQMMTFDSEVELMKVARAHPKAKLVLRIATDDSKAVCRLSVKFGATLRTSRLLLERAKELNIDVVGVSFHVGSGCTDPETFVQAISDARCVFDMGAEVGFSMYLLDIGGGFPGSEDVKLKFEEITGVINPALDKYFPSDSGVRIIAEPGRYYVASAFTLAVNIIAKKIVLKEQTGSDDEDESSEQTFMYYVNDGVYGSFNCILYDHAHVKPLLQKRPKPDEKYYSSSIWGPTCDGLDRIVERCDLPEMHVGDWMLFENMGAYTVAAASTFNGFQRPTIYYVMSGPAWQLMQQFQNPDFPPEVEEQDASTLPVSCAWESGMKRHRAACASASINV

[7] = target: T3, Amine oxidase [copper-containing] 3 (Bos taurus) (UniProt Q9TTK6); assay: Inhibition of bovine plasma SSAO at 50 uM using spermine as substrate relative to control
T3 sequence (whole entry): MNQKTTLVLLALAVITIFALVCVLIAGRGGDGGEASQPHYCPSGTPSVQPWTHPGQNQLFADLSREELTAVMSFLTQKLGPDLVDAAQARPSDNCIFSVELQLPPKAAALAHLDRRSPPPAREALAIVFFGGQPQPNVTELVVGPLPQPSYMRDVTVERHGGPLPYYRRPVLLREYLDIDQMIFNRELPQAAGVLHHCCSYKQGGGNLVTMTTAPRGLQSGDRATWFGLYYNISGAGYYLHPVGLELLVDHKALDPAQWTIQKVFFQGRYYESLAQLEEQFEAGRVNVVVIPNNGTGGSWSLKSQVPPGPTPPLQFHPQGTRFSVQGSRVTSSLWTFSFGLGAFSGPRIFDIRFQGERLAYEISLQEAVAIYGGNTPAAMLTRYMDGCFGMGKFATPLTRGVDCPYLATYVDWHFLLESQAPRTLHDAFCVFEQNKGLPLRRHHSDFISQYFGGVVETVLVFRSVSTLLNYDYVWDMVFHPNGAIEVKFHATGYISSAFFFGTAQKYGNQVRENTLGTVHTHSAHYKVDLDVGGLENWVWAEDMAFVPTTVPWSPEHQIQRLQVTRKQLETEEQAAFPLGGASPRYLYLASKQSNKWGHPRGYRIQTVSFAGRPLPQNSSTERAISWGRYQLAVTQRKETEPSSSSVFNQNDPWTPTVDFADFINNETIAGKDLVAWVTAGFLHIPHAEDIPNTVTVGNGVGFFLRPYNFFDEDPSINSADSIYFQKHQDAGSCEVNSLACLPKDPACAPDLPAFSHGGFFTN
How it was run: (§2)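 Competition with natural substrate at fixed 50 μM: spermine for purified bovine plasma SSAO and human recombinant SMOX, N1-acetylspermidine for human recombinant APAO. Analogue tested at 50 μM, with activity expressed relative to reaction without analogue.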

DU-145 = assay: Reversal of alpha-difluoromethylornithine-induced growth arrest in human DU145 cells at 100 uM after 3 days; assay type: functional, cell-based
How it was run: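 DU145 cells cultured 3 days with 100 μM analogue, with or without 5 mM DFMO, all supplemented with 1 mM aminoguanidine. Growth assessed by electronic cell counting. Means ± SD, n = 3.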

[8] = target: T1, S-adenosylmethionine decarboxylase proenzyme (Homo sapiens); assay: Inhibition of AdoMetDC in human DU145 cells at 100 uM after 6 hrs; assay type: cell-based
[9] = target: T2, Ornithine decarboxylase (Homo sapiens); assay: Inhibition of ODC in human DU145 cells at 100 uM after 3 days; assay type: cell-based
[10] = target: Spermine oxidase (Homo sapiens) (UniProt Q9NWM0); assay: Inhibition of recombinant human SMOX at 50 uM using spermine as substrate relative to control; how it was run: as §2
[11] = target: Diamine acetyltransferase 1 (Mus musculus) (UniProt P48026); assay: Inhibition of recombinant mouse SSAT using spm as substrate at 500 uM relative to control
Diamine acetyltransferase 1 (Mus musculus) (UniProt P48026), sequence (P48026 whole entry): as the sequence (P21673 whole entry) above, with V5K, A12S, E32D, L42Q, R119K, T169A counted along it
How it was run: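 Mouse recombinant SSAT acetylation with spermine fixed at 50 μM as substrate, analogue present at 500 μM. Activity expressed relative to reaction without analogue.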

[12] = target: Ornithine decarboxylase antizyme 1 (Homo sapiens) (UniProt P54368); assay: Induction of OAZ1 in human DU145 cells assessed as reduction in intracellular ODC activity at 100 uM after 6 hrs relative to control; set-up: scale not given: the % may be the effect or the level left

Diamine acetyltransferase 1 (Mus musculus), sequence (chain, as listed by the source): as the sequence (P21673 whole entry) above, with V5K, A12S, E32D, L42Q, R119K, T169A counted along it

Compound | Km (CC(CCN)NCCCCNC(C)CCN) | Vmax (CC(CCN)NCCCCNC(C)CCN) | Km (CC(CN)CNCCCCNCC(C)CN) | Vmax (CC(CN)CNCCCCNCC(C)CN) | inhibition [1] | Activity [2] | inhibition [3] | Activity [4] | Activity [5] | inhibition [6] | inhibition [7] | Activity (DU-145) | inhibition [8] | inhibition [9] | inhibition [10] | inhibition [11] | Activity [12]
Diamine acetyltransferase 1 (Mus musculus) | 60 µM | 0.136 µmol/min/mg | 52 µM | 0.895 µmol/min/mg |  |  |  |  |  |  |  |  |  |  |  |  | 
CC(CN)CNCCCCNCC(C)CN (centres undefined) |  |  |  |  | Active | 80% | 70% | Active | inactive | Active | 80% | Active | Active | Active |  |  | 
NCCCNCCCCNCCCN |  |  |  |  |  | 80% |  |  |  | Active |  |  |  | Active |  |  | 
CC(CCN)NCCCCNC(C)CCN (centres undefined) |  |  |  |  | Active | 5% |  | inactive | inactive | inactive | inactive | Active | Active | inactive | 70% | 75% | 55%
CC(N)CCNCCCCNCCC(C)N (centres undefined) |  |  |  |  | Active | 80% |  | Active | inactive | Active | inactive | Active | Active | Active |  | 80% | 
